Measurements collected from several papers.
Lines come from different studies, so protocols differ. In brackets after ≈: the same amount, converted by molar mass.

C[C@H](N)Cn1ncc2ccc3c(c21)CCCO3
pKa (potentiometric; water): 8.45

CC(C)(C)c1cc(NC(=O)Nc2ccc(Oc3ccnc4[nH]c(=O)cnc34)cc2F)n(-c2ccccc2)n1
MTD (general toxicity; CD-1 mouse; oral, single dose): 40 mg/kg

N=c1c2c(-c3ccccc3)c(-c3ccccc3)n(Cc3ccccc3)c2ncn1[C@H]1CC[C@H](O)CC1
Tmax (male beagle dog, plasma; oral, 1 mg/kg, single dose): ~15 h

COc1ccc(C2=Nn3c(nnc3-c3cc(-c4ccc(Cl)cc4)n[nH]3)SC2C)cc1 (centres unmarked)
MTD (general toxicity; mouse; intravenous, 4 mg/kg, single dose): 4 mg/kg

Nc1ncc(-c2nc(N3CCOCC3)nc(N3CCOCC3)n2)c(C(F)F)n1
thermodynamic solubility (shake flask; FeSSIF; 24 h): 13.9 µM (≈ 5.48 µg/mL)

CC(=O)N[C@@H](CC(N)=O)C(=O)N[C@@H](CC(N)=O)C(=O)N[C@@H](CC(C)C)C(=O)N[C@H]1CSSC[C@@H](C(=O)N[C@H](C(N)=O)[C@@H](C)O)NC(=O)[C@H](CCCNC(=N)N)NC(=O)[C@H](Cc2c[nH]cn2)NC(=O)[C@H](Cc2cccc3ccccc23)NC(=O)CNC(=O)[C@H](Cc2c[nH]c3ccccc23)NC(=O)[C@H](CC(=O)O)NC(=O)[C@H](CCC(N)=O)NC(=O)[C@H](Cc2cccc3ccccc23)NC(=O)[C@H](C(C)C)NC1=O
solubility (PBS; pH 7.4): 270 µg/mL (≈ 136 µM)

C=C(CC)C(=O)c1ccc(OCC(=O)O)c(Cl)c1Cl
MTD (general toxicity; mouse; intraperitoneal): 30 mg/kg

Cc1cc(C)nc(Nc2ncc(C(=O)NCCc3c(C)[nH]c4ccccc34)cn2)c1
pKa: 5.8

COc1ccnc(C(=O)N[C@H]2COC(=O)[C@H](Cc3ccccc3)[C@@H](OC(=O)C(C)C)[C@H](C)OC2=O)c1OCOC(=O)C(C)C
pKa: 2.4

CCCCCCCCCCCC(=O)OC[C@@H](COP(=O)(O)OCCNC(=O)c1ccc(Cn2c(=O)[nH]c3c(N)nc(OCCOC)nc32)cc1)OC(=O)CCCCCCCCCCC
MTD (general toxicity; mouse; intravenous): 150 mg/kg

CC[C@H](C)[C@H](NC(=O)[C@H](CO)NC(=O)[C@H](CCCNC(=N)N)NC(C)=O)C(=O)N[C@H]1CSSC[C@@H](C(=O)N[C@H](C(N)=O)[C@@H](C)O)NC(=O)[C@H](CCCNC(=N)N)NC(=O)[C@H](Cc2c[nH]cn2)NC(=O)[C@H](C)NC(=O)CNC(=O)[C@H](Cc2c[nH]c3ccccc23)NC(=O)[C@H](CC(=O)O)NC(=O)[C@H](CCC(N)=O)NC(=O)[C@H](Cc2cccc3ccccc23)NC(=O)[C@H](C(C)C)NC1=O
solubility (PBS; pH 7.4): 2110 µg/mL (≈ 1130 µM)

Cc1ncc(C)n2nc(/C=C/c3nc(N4CCCC4)cc(N4CCOCC4)n3)nc12
Tmax (male beagle dog, plasma; oral, 0.3 mg/kg): 1.2 h

CC(=O)N[C@@H](CC(N)=O)C(=O)N[C@@H](CCCNC(=N)N)C(=O)N[C@@H](CC(C)C)C(=O)N[C@H]1CSSC[C@@H](C(=O)N[C@H](C(N)=O)[C@@H](C)O)NC(=O)[C@H](CCCNC(=N)N)NC(=O)[C@H](Cc2c[nH]cn2)NC(=O)[C@H](Cc2cccc3ccccc23)NC(=O)CNC(=O)[C@H](Cc2c[nH]c3ccccc23)NC(=O)[C@H](CC(=O)O)NC(=O)[C@H](CCC(N)=O)NC(=O)[C@H](Cc2c[nH]c3ccccc23)NC(=O)[C@H](C(C)C)NC1=O
solubility (PBS; pH 7.4): 340 µg/mL (≈ 169 µM)

CCCC(CCC)NC(=O)c1ccc2c(c1)OCO2
MTD (general toxicity; Swiss mouse; intraperitoneal): 700 mg/kg
